The source made the active and inactive calls. The rule behind the calls is not given here.
Tests used:
P2X purinoceptor 7 [1] = target: T1, P2X purinoceptor 7 (Homo sapiens, UniProt Q99572); experiment: Antagonist activity at human cloned P2X7 receptor expressed in HEK293 cells assessed as inhibition of calcium flux by FLIPR assay; type: functional, cell-based
T1 sequence (Q99572 whole entry): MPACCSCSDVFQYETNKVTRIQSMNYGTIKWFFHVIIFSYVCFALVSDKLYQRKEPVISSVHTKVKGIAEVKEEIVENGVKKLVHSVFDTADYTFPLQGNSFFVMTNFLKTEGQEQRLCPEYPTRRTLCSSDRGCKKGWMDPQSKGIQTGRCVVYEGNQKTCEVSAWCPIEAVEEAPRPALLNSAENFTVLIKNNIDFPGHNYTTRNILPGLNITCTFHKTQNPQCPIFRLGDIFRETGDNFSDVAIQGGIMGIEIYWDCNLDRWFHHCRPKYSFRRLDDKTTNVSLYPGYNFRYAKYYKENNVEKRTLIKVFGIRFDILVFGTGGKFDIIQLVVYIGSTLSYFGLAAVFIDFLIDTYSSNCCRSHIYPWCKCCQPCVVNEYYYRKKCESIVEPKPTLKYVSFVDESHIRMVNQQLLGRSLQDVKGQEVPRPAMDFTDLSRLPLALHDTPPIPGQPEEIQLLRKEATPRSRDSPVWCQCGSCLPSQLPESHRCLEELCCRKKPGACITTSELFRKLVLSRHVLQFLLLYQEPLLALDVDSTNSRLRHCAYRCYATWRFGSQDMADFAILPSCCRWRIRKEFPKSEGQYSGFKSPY
Procedure, shortened: (§1)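 Calcium influx read on a fluorometric imaging plate reader with Fluo-4 as the calcium-sensing dye. The P2X7 agonist was benzoylbenzoic ATP (BzATP). pIC50 values are the mean of two experiments unless otherwise indicated; some values are the mean of more than two experiments, with standard deviation shown.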

[2] = Bioavailability in rat at 10 umol/kg, ip; type: ADME, organism-based; details: in vivo
[3] = Oral bioavailability in rat; type: ADME, organism-based; details: in vivo
P2X purinoceptor 7 [4] = target: T2, P2X purinoceptor 7 (Rattus norvegicus, UniProt Q64663); experiment: Antagonist activity at rat cloned P2X7 receptor expressed in HEK293 cells assessed as inhibition of calcium flux by FLIPR assay; type: functional, cell-based; procedure, shortened: as §1
T2 sequence (Q64663 whole entry): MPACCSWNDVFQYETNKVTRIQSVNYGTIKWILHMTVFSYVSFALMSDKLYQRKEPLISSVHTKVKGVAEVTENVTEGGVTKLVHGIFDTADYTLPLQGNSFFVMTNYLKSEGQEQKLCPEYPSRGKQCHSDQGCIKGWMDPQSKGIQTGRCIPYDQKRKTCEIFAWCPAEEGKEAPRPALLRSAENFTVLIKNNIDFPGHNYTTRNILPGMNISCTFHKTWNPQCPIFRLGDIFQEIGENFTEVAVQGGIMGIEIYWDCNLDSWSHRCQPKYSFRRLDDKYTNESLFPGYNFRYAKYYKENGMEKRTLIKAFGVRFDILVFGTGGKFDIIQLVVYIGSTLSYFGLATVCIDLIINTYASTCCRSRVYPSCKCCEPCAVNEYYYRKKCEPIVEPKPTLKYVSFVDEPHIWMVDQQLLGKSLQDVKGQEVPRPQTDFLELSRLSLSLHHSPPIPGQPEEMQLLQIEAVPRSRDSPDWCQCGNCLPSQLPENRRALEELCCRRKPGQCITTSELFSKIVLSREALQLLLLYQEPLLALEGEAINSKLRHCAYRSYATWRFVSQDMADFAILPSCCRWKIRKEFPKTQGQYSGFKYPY

[5] = target: P2Y purinoceptor 2 (Homo sapiens) (UniProt P41231); experiment: Activity at P2Y2 receptor up to 10 uM
Chain of P2Y purinoceptor 2 (Homo sapiens) (P41231 whole entry): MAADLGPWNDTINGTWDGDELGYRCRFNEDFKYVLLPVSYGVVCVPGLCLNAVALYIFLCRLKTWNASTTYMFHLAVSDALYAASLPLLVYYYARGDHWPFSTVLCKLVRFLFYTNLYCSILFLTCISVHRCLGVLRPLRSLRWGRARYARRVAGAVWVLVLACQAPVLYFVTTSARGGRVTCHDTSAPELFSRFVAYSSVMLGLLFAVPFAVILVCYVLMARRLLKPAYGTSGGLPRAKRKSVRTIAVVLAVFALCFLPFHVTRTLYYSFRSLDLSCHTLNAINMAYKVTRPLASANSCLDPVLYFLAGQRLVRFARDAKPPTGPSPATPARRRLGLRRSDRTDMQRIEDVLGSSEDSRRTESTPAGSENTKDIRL

[6] = target: T3, P2X purinoceptor 4 (Homo sapiens) (UniProt Q99571); experiment: Activity at P2X4 receptor up to 10 uM
T3 sequence (whole entry): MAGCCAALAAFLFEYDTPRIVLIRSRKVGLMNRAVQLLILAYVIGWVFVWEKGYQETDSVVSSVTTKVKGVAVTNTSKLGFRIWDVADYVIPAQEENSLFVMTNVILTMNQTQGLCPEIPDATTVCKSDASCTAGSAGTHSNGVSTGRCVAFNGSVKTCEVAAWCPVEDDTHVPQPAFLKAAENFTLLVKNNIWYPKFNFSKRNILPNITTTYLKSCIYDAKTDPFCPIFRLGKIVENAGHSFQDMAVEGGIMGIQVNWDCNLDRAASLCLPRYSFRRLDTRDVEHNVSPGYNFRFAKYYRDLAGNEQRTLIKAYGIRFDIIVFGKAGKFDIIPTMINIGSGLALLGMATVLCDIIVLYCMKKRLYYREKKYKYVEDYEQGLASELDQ

[7] = target: T4, P2X purinoceptor 3 (Homo sapiens) (UniProt P56373); experiment: Activity at P2X3 receptor up to 10 uM
T4 sequence (whole entry): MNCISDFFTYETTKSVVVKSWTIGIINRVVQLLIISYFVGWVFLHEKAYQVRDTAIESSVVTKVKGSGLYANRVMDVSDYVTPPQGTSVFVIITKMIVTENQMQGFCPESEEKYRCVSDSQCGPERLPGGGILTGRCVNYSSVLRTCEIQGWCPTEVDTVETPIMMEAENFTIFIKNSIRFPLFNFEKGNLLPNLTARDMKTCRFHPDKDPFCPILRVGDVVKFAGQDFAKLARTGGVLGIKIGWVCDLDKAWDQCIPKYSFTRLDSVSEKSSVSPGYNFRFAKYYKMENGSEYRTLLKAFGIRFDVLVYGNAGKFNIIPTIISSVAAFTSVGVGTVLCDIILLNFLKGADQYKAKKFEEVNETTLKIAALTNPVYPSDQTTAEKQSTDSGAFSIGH

Rattus norvegicus [8] = experiment: Antinociceptive activity in ip dosed rat L5-L6 spinal nerve ligation model of neuropathic pain assessed as reduction in tactile allodynia; type: functional; parameters: Activity: scale not given: the % may be the effect or the level left; details: for ED50: Rattus norvegicus, Spinal nerve, ip
Procedure, shortened: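 Intraperitoneal dosing in rats with L5-L6 spinal nerve ligation (Chung model). Tactile allodynia was measured by von Frey testing. ED50 in µmol/kg and maximum efficacy (%) are the mean of six animals.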

Rattus norvegicus [9] = experiment: Antiallodynic activity in rat L5-L6 spinal nerve ligation model of neuropathic pain assessed as inhibition of mechanical allodynia at 100 umol/kg, po single administration; type: functional; parameters: scale not given: the % may be the effect or the level left
Procedure, shortened: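 Chung-model rats (L5-L6 spinal nerve ligation) were given a single oral dose, with 5% DMSO/PEG as vehicle. Mechanical allodynia was read by von Frey testing and expressed as % effect ± SEM, N = 6 per group, compared with vehicle.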

Rattus norvegicus [10] = experiment: Antiallodynic activity in rat L5-L6 spinal nerve ligation model of neuropathic pain assessed as inhibition of mechanical allodynia after chronic administration of vehicle twice daily for 4 days followed by acute dose of 100 umol/kg, po on day 5; type: functional; parameters: scale not given: the % may be the effect or the level left
Procedure, shortened: (§2)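 Rats with L5-L6 spinal nerve ligation (Chung model) received vehicle (5% DMSO/PEG) or compound at 100 µmol/kg orally twice a day for four days. On day 5, vehicle or compound was given orally 1 h before von Frey testing for mechanical allodynia. Results are % effect ± SEM, N = 6 per group, with P vs the respective vehicle group.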

Rattus norvegicus [11] = experiment: Antiallodynic activity in rat L5-L6 spinal nerve ligation model of neuropathic pain assessed as inhibition of mechanical allodynia at 100 umol/kg, po administered twice daily for 4 days once on day 5; type: functional; parameters: scale not given: the % may be the effect or the level left; procedure, shortened: as §2
[12] = Selectivity for P2X7 receptor over potassium channel

Compound | IC50 (P2X purinoceptor 7 [1]) | IC50 (P2X purinoceptor 7 [4]) | further results
Cc1ncccc1NC(=NC(NC(=O)Cc1ccc(Cl)cc1)C(C)(C)C)NC#N (stereo not given) | 31.6 nM | 39.8 nM | bioavailability [2]: 54%; bioavailability [3]: 36%
COc1ccc(CC(=O)NC(N/C(=N/C#N)Nc2cc(C)ccc2C)C(C)(C)C)cc1OC (stereo not given) |  |  | Activity [5]: inactive; Activity [6]: inactive; Activity [7]: inactive
Cc1ncccc1N/C(=N\C#N)NC(NC(=O)Cc1ccc(F)cc1)C(C)(C)C (stereo not given) | 100 nM | 398 nM | bioavailability [2]: 52%; Activity (Rattus norvegicus [8]): 0%; ED50 (Rattus norvegicus [8]): > 300 µmol/kg
COc1ccc(CC(=O)NC(N/C(=N/C#N)Nc2ccccc2C)C(C)(C)C)cc1OC (stereo in doubt; 13) |  |  | Activity [5]: inactive; Activity [6]: inactive; Activity [7]: inactive; Activity (Rattus norvegicus [8]): 59%; ED50 (Rattus norvegicus [8]): 77 µmol/kg
Cc1ncccc1N/C(=N\C#N)NC(NC(=O)Cc1ccc(Cl)cc1)C(C)(C)C (stereo not given) |  |  | Activity [5]: inactive; Activity [6]: inactive; Activity [7]: inactive; Activity (Rattus norvegicus [8]): 82%; ED50 (Rattus norvegicus [8]): 38 µmol/kg; Activity (Rattus norvegicus [9]): 45%; Activity (Rattus norvegicus [10]): 44%; Activity (Rattus norvegicus [11]): 61%
CC(C)(C)C(NC(=O)Cc1ccc(Cl)cc1)N/C(=N/C#N)Nc1cccc2ncccc12 (stereo not given) | 10 nM | 6.31 nM | bioavailability [2]: 66%; Activity (Rattus norvegicus [8]): 68%; ED50 (Rattus norvegicus [8]): 55 µmol/kg
COc1ccc(CC(=O)NC(N/C(=N/C#N)Nc2cccc3ncccc23)C(C)(C)C)cc1OC (stereo not given) | 39.8 nM |  | Activity [5]: inactive; Activity [6]: inactive; Activity [7]: inactive; bioavailability [2]: 79%; Activity (Rattus norvegicus [8]): 65%; ED50 (Rattus norvegicus [8]): 41 µmol/kg
Cc1ccccc1NC(=NC(NC(=O)CCCc1ccccc1)C(C)(C)C)NC#N (stereo not given) | 79.4 nM | 25.1 nM | 
COc1ccc(NC(=NC#N)NC(NC(=O)c2ccc(Cl)cc2)C(C)(Cl)Cl)c(OC)n1 (stereo not given) | 50.1 nM | 10 nM | 
COc1ncccc1N/C(=N\C#N)NC(NC(=O)c1ccc(Cl)cc1)C(C)(Cl)Cl (stereo not given) |  |  | Selectivity ratio [12]: 100
Cc1ccc(CC(=O)NC(NC(=NC#N)Nc2cccnc2C)C(C)(C)C)cc1F (stereo not given) | 63.1 nM | 200 nM | 
CC(C)(C)C(N=C(NC#N)Nc1cccc2ncccc12)NC(=O)Cc1ccc2c(c1)OCCO2 (stereo not given) | 10 nM | 10 nM | 
Cc1ccccc1N/C(=N\C#N)NC(NC(=O)Cc1ccc(Cl)cc1)C(C)(C)C (stereo not given) | 63.1 nM | 20 nM | 
COc1ccc(CC(=O)NC(N=C(NC#N)NCc2ccccc2Cl)C(C)(C)C)cc1OC (stereo not given) | 631 nM | 200 nM | 
COc1ccc(CC(=O)NC(N=C(NC#N)Nc2ccc(C)cc2)C(C)(C)C)cc1OC (stereo not given) | 2000 nM | 20 nM | 
CC(Cl)(Cl)C(NC(=O)c1ccc(Cl)cc1)N/C(=N/C#N)Nc1cccnc1Cl (stereo not given) |  |  | Selectivity ratio [12]: 100
Cc1ccccc1N/C(=N\C#N)NC(NC(=O)Cc1ccc2c(c1)OCO2)C(C)(C)C (stereo not given) | 50.1 nM | 39.8 nM | 
COc1cc(OC)cc(C(=O)NC(N/C(=N/C#N)Nc2cccnc2C)C(C)(Cl)Cl)c1 (stereo not given) | 200 nM | 1000 nM | 
COc1ccccc1NC(=NC(NC(=O)Cc1ccc(OC)c(OC)c1)C(C)(C)C)NC#N (stereo not given) | 158 nM | 25.1 nM | 
COc1ccc(CC(=O)NC(NC(=S)Nc2ccccc2C)C(Cl)(Cl)Cl)cc1OC (stereo not given) | 100 nM | 50.1 nM | 
COc1ccc(CC(=O)NC(N=C(NC#N)Nc2ccc(F)cc2)C(C)(C)C)cc1OC (stereo not given) | 316 nM | 20 nM | 
CSc1ccc(CC(=O)NC(N=C(NC#N)Nc2cccc3ncccc23)C(C)(C)C)cc1 (stereo not given) | 10 nM | 7.94 nM | 
COc1ccc(CCCC(=O)NC(NC(=NC#N)Nc2ccccc2C)C(C)(C)C)cc1 (stereo not given) | 79.4 nM | 31.6 nM | 

Further lines, with some results ahead:

IC50 (P2X purinoceptor 7 [1]) | IC50 (P2X purinoceptor 7 [4]) | Compound | further results
126 nM | 12.6 nM | COc1ccc(CC(=O)NC(NC(=NC#N)Nc2ccccc2C)C(C)(C)C)cc1OC (stereo in doubt; 13) | bioavailability [2]: 90%
100 nM | 39.8 nM | COc1ccc(CC(=O)NC(NC(=NC#N)Nc2cccnc2OC)C(C)(C)C)cc1OC (stereo not given) | 
316 nM | 100 nM | COc1ccc(CC(=O)NC(N/C(=N/C#N)Nc2cccc(F)c2F)C(C)(C)C)cc1OC (stereo not given) | 
63.1 nM | 12.6 nM | COc1ccc(CC(=O)NC(NC(=NC#N)Nc2ccccc2C)C(C)(C)C)cc1OC (single isomer, unassigned; (+)) | 
398 nM | 316 nM | COc1ccc(CC(=O)NC(N=C(NC#N)Nc2cc(F)cc(F)c2)C(C)(C)C)cc1OC (stereo not given) | 
5010 nM | 501 nM | COc1ccc(CC(=O)NC(NC(=NC#N)Nc2ccccc2C)C(C)(C)C)cc1OC (stereo in doubt; (-)-13) | 
1580 nM | 158 nM | COc1ccc(CC(=O)NC(N/C(=N/C#N)Nc2cccc3cccnc23)C(C)(C)C)cc1OC (stereo not given) | 
100 nM | 31.6 nM | COc1ccc(CC(=O)NC(NC(=NC#N)Nc2c(F)cc(F)cc2F)C(C)(C)C)cc1OC (stereo not given) | 
100 nM | 20 nM | COc1ccc(CC(=O)NC(N/C(=N/C#N)Nc2cc(F)ccc2F)C(C)(C)C)cc1OC (stereo not given) | 
251 nM | 31.6 nM | COc1ccc(CC(=O)NC(N/C(=N/C#N)Nc2cccc3cnccc23)C(C)(C)C)cc1OC (stereo not given) | 
79.4 nM | 39.8 nM | COc1ccc(CC(=O)NC(N/C(=N/C#N)Nc2cccnc2Cl)C(C)(C)C)cc1OC (stereo not given) | 
